Data published in ChEMBL document CHEMBL1649184, “Mutations in the nonstructural protein 3A confer resistance to the novel enterovirus replication inhibitor TTP-8307” (Antimicrob Agents Chemother, 2009).
The source made the active and inactive calls. The rule behind the calls is not given here.

What was measured:
Coxsackievirus B3 [1] = test: Antiviral activity against Human coxsackievirus B3 harboring wild type nonstructural protein 3A infected in african green monkey Vero cells assessed as inhibition of virus-induced cytopathic effect after 3 days by plaque assay; assay type: functional, organism-based; conditions: Enterovirus B, 72 h
Coxsackievirus B3 [2] = test: Antiviral activity against Human coxsackievirus B3 harboring nonstructural protein 3A I8T mutant infected in african green monkey Vero cells assessed as inhibition of virus-induced cytopathic effect after 3 days by plaque assay; assay type: functional, organism-based; conditions: Enterovirus B, 72 h
Coxsackievirus B3 [3] = test: Antiviral activity against Human coxsackievirus B3 harboring nonstructural protein 3A V45A mutant infected in african green monkey Vero cells assessed as inhibition of virus-induced cytopathic effect after 3 days by plaque assay; assay type: functional, organism-based; conditions: Enterovirus B, 72 h
Coxsackievirus B3 [4] = test: Antiviral activity against Human coxsackievirus B3 harboring nonstructural protein 3A I54F mutant infected in african green monkey Vero cells assessed as inhibition of virus-induced cytopathic effect after 3 days by plaque assay; assay type: functional, organism-based; conditions: Enterovirus B, 72 h
Coxsackievirus B3 [5] = test: Antiviral activity against Human coxsackievirus B3 harboring nonstructural protein 3A H57Y mutant infected in african green monkey Vero cells assessed as inhibition of virus-induced cytopathic effect after 3 days by plaque assay; assay type: functional, organism-based; conditions: Enterovirus B, 72 h
Poliovirus 2 = test: Antiviral activity against Human poliovirus 2 Sabin infected in african green monkey Vero cells assessed as inhibition of virus-induced cytopathic effect after 3 days by MTS-based CPE reduction assay; assay type: functional, organism-based; conditions: Enterovirus C, 72 h
How it was run: (§1)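 Confluent cells infected with 100 CCID50 virus, adsorbed 2 h at 37°C, then virus removed and serial compound dilutions added (DMSO stocks diluted in MEM with 2% FBS). Incubated 3 days at 37°C until full CPE in virus controls. Viability read by MTS/PMS, OD498 after 2 h. EC50 by logarithmic interpolation of % CPE protection. Mean of at least three independent experiments.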

Poliovirus 1 = test: Antiviral activity against Human poliovirus 1 strain Sabin infected in african green monkey Vero cells assessed as inhibition of virus-induced cytopathic effect after 3 days by MTS-based CPE reduction assay; assay type: functional, cell-based; conditions: Enterovirus C, 72 h; how it was run: as §1
[6] = Antiviral activity against Human coxsackievirus A21 (strain Coe) infected in african green monkey Vero cells assessed as inhibition of virus-induced cytopathic effect after 3 days by MTS-based CPE reduction assay; assay type: functional, cell-based; conditions: Enterovirus C, 72 h; how it was run: as §1
[7] = Antiviral activity against Coxsackievirus B3 (strain Nancy) infected in african green monkey Vero cells assessed as inhibition of virus-induced cytopathic effect after 3 days by MTS-based CPE reduction assay; assay type: functional, cell-based; conditions: Enterovirus B, 72 h
How it was run: (§2)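 Confluent cells infected with 100 CCID50 virus; 2 h adsorption at 37°C (35°C for rhinovirus), then inoculum removed and serial compound dilutions added. Incubated 3 days at 37°C until full CPE in virus controls. MTS/PMS added for 2 h, OD498 read; % CPE from cell and virus controls; EC50 as 50% protection, by logarithmic interpolation. Mean of ≥3 independent experiments.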

[8] = Antiviral activity against Human enterovirus 71 (strain BRCR) infected in african green monkey Vero cells assessed as inhibition of virus-induced cytopathic effect after 3 days by MTS-based CPE reduction assay; assay type: functional, cell-based; conditions: Enterovirus A, 72 h; how it was run: as §2
[9] = Antiviral activity against Human coxsackievirus A16 (strain G-10) A16 infected in african green monkey Vero cells assessed as inhibition of virus-induced cytopathic effect after 3 days by MTS-based CPE reduction assay; assay type: functional, cell-based; conditions: Enterovirus A, 72 h; how it was run: as §2
rhinovirus A89 = test: Antiviral activity against Human rhinovirus 89 infected in african green monkey Vero cells assessed as inhibition of virus-induced cytopathic effect after 3 days by MTS-based CPE reduction assay; assay type: functional, organism-based; conditions: Rhinovirus A, 72 h; how it was run: as §2
rhinovirus A2 = test: Antiviral activity against Human rhinovirus 2 infected in african green monkey Vero cells assessed as inhibition of virus-induced cytopathic effect after 3 days by MTS-based CPE reduction assay; assay type: functional, organism-based; conditions: Rhinovirus A, 72 h; how it was run: as §2
rhinovirus A29 = test: Antiviral activity against Human rhinovirus 29 infected in african green monkey Vero cells assessed as inhibition of virus-induced cytopathic effect after 3 days by MTS-based CPE reduction assay; assay type: functional, organism-based; conditions: Rhinovirus A, 72 h; how it was run: as §2
rhinovirus B86 = test: Antiviral activity against Human rhinovirus 86 infected in african green monkey Vero cells assessed as inhibition of virus-induced cytopathic effect after 3 days by MTS-based CPE reduction assay; assay type: functional, organism-based; conditions: Rhinovirus B, 72 h; how it was run: as §2
rhinovirus A85 = test: Antiviral activity against Human rhinovirus 85 infected in african green monkey Vero cells assessed as inhibition of virus-induced cytopathic effect after 3 days by MTS-based CPE reduction assay; assay type: functional, organism-based; conditions: Rhinovirus A, 72 h; how it was run: as §2
rhinovirus B72 = test: Antiviral activity against Human rhinovirus 72 infected in african green monkey Vero cells assessed as inhibition of virus-induced cytopathic effect after 3 days by MTS-based CPE reduction assay; assay type: functional, organism-based; conditions: Rhinovirus B, 72 h; how it was run: as §2
rhinovirus B70 = test: Antiviral activity against Human rhinovirus 70 infected in african green monkey Vero cells assessed as inhibition of virus-induced cytopathic effect after 3 days by MTS-based CPE reduction assay; assay type: functional, organism-based; conditions: Rhinovirus B, 72 h; how it was run: as §2
rhinovirus A63 = test: Antiviral activity against Human rhinovirus 63 infected in african green monkey Vero cells assessed as inhibition of virus-induced cytopathic effect after 3 days by MTS-based CPE reduction assay; assay type: functional, organism-based; conditions: Rhinovirus A, 72 h; how it was run: as §2
rhinovirus A45 = test: Antiviral activity against Human rhinovirus 45 infected in african green monkey Vero cells assessed as inhibition of virus-induced cytopathic effect after 3 days by MTS-based CPE reduction assay; assay type: functional, organism-based; conditions: Rhinovirus A, 72 h; how it was run: as §2
[10] = Antiviral activity against Human rhinovirus 42 infected in african green monkey Vero cells assessed as inhibition of virus-induced cytopathic effect after 3 days by MTS-based CPE reduction assay; assay type: functional, cell-based; conditions: Rhinovirus B, 72 h; how it was run: as §2
rhinovirus A41 = test: Antiviral activity against Human rhinovirus 41 infected in african green monkey Vero cells assessed as inhibition of virus-induced cytopathic effect after 3 days by MTS-based CPE reduction assay; assay type: functional, organism-based; conditions: Rhinovirus A, 72 h; how it was run: as §2
rhinovirus A39 = test: Antiviral activity against Human rhinovirus 39 infected in african green monkey Vero cells assessed as inhibition of virus-induced cytopathic effect after 3 days by MTS-based CPE reduction assay; assay type: functional, organism-based; conditions: Rhinovirus A, 72 h; how it was run: as §2
rhinovirus A15 = test: Antiviral activity against Human rhinovirus 15 infected in african green monkey Vero cells assessed as inhibition of virus-induced cytopathic effect after 3 days by MTS-based CPE reduction assay; assay type: functional, organism-based; conditions: Rhinovirus A, 72 h; how it was run: as §2
rhinovirus B14 = test: Antiviral activity against Human rhinovirus 14 infected in african green monkey Vero cells assessed as inhibition of virus-induced cytopathic effect after 3 days by MTS-based CPE reduction assay; assay type: functional, organism-based; conditions: Rhinovirus B, 72 h; how it was run: as §2
rhinovirus A9 = test: Antiviral activity against Human rhinovirus 9 infected in african green monkey Vero cells assessed as inhibition of virus-induced cytopathic effect after 3 days by MTS-based CPE reduction assay; assay type: functional, organism-based; conditions: Rhinovirus A, 72 h; how it was run: as §2
Poliovirus 3 = test: Antiviral activity against Human poliovirus 3 strain Sabin infected in african green monkey Vero cells assessed as inhibition of virus-induced cytopathic effect after 3 days by MTS-based CPE reduction assay; assay type: functional, organism-based; conditions: Enterovirus C, 72 h; how it was run: as §1
Vero [11] = test: Antiviral activity against Coxsackievirus B3 (strain Nancy) infected in african green monkey Vero cells assessed as inhibition of virus-induced cytopathic effect after 3 days by plaque assay; assay type: functional, cell-based
How it was run: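 Confluent Vero cells infected with CVB3 for 2 h at 37°C with gentle shaking, washed twice with PBS, then overlaid with 0.4% agar with or without compound. After 3-4 days, fixed with 4% formaldehyde, agar removed, Giemsa-stained and plaques counted. Read at day 3 post-infection; averages ± SD of three independent experiments.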

Vero [12] = test: Antiviral activity against Coxsackievirus B3 (strain Nancy) infected in african green monkey Vero cells assessed as inhibition viral replication at 25 uM administered at 1 hr interval starting at 1 hr before viral infection measured within first 3 hrs postinfection; assay type: functional, cell-based
How it was run: (§3)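 Confluent Vero cells infected with 10⁴ CCID50 CVB3, 1 h adsorption at 37°C, inoculum replaced with medium. Compound (final 25 µM) added at 1-h intervals, starting 1 h before infection. At 8 h post-infection, supernatant and intracellular RNA collected and viral RNA quantified by one-step TaqMan qRT-PCR against a synthetic transcript standard curve; normalized to 0-h point; two independent experiments.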

Vero [13] = test: Antiviral activity against Coxsackievirus B3 (strain Nancy) infected in african green monkey Vero cells assessed as inhibition viral replication at 25 uM administered at 1 hr interval starting at 3 hrs after viral infection; assay type: functional, cell-based; how it was run: as §3
[14] = test system: Coxsackievirus B3 (strain Nancy); test: Antiviral activity against Coxsackievirus B3 (strain Nancy) infected in buffalo green monkey cells assessed as inhibition of viral RNA accumulation at 25 uM by luciferase reporter gene assay; assay type: functional, cell-based
How it was run: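 BGM cells transfected with RNA from SalI-linearized CVB3 subgenomic replicon with luciferase replacing P1, with or without 25 µM compound. At set times post-transfection, cells washed with PBS, lysed, and luciferase measured as relative light units. Averages ± SD of three independent experiments.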

[15] = test system: Coxsackievirus B3 (strain Nancy); test: Antiviral activity against Coxsackievirus B3 (strain Nancy) infected in buffalo green monkey cells assessed as inhibition of viral RNA accumulation at 2 mM by luciferase reporter gene assay; assay type: functional, cell-based
Coxsackievirus B3 [16] = test: Inhibition of viral polyprotein synthesis in Coxsackievirus B3 (strain Nancy) infected in buffalo green monkey cells at 25 uM by SDS PAGE assay; assay type: functional, cell-based
How it was run: (§4)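 Confluent BGM cells infected with CVB3 at MOI 50. At 5 h, methionine starvation for 30 min, then 30-min [35S]Met pulse with or without 25 µM compound. At 6 h, lysed in Tris-HCl pH 7.4/NaCl/EDTA/NP-40/0.05% SDS buffer; translation products resolved by SDS-PAGE. Three independent experiments.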

Coxsackievirus B3 [17] = test: Inhibition of viral polyprotein processing in Coxsackievirus B3 (strain Nancy) infected in buffalo green monkey cells at 25 uM by SDS PAGE assay; assay type: functional, cell-based; how it was run: as §4
[18] = Cytotoxicity against african green monkey Vero cells; assay type: cell-based; conditions: chlorocebus sabaeus, read-out: TC50 (the source's name)
How it was run: (§5)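 Cytotoxicity measured on confluent Vero and HeLa cells, given as 50% cytotoxic concentration; solubility limit in assay medium 100 µM.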

[19] = Cytotoxicity against human HeLa cells; assay type: cell-based; conditions: read-out: TC50 (the source's name); how it was run: as §5

| Compound | EC50 (Coxsackievirus B3 [1]) [nM] | EC50 (Coxsackievirus B3 [2]) [nM] | EC50 (Coxsackievirus B3 [3]) [nM] | EC50 (Coxsackievirus B3 [4]) [nM] | EC50 (Coxsackievirus B3 [5]) [nM] | EC50 (Poliovirus 2) [nM] | EC50 (Poliovirus 1) [nM] | EC50 [6] [nM] | EC50 [7] [nM] | EC50 [8] [nM] | EC50 [9] [nM] | EC50 (rhinovirus A89) [nM] | EC50 (rhinovirus A2) [nM] | EC50 (rhinovirus A29) [nM] | EC50 (rhinovirus B86) [nM] | EC50 (rhinovirus A85) [nM] | EC50 (rhinovirus B72) [nM] | EC50 (rhinovirus B70) [nM] | EC50 (rhinovirus A63) [nM] | EC50 (rhinovirus A45) [nM] | also measured |
| --- | --- | --- | --- | --- | --- | --- | --- | --- | --- | --- | --- | --- | --- | --- | --- | --- | --- | --- | --- | --- | --- |
| Fc1cccc(F)c1C1SCc2nc3cc(C(F)(F)F)ccc3n21 (stereo not drawn) | 2900 | 2900 | 3600 | 3700 | 3400 | – | – | – | – | – | – | – | – | – | – | – | – | – | – | – | – |
| CC(C)S(=O)(=O)n1c(N)nc2ccc(/C(=N/O)c3ccccc3)cc21 [ENVIROXIME] | 500 | 700 | 1500 | 1800 | 1700 | 60 | 190 | 480 | 1900 | 150 | 120 | 100 | 26 | 29 | 140 | 33 | 720 | 110 | 27 | 250 | EC50 [10]: 110 nM; EC50 (rhinovirus A41): 27 nM; EC50 (rhinovirus A39): 28 nM; EC50 (rhinovirus A15): 42 nM; EC50 (rhinovirus B14): 110 nM; EC50 (rhinovirus A9): 38 nM; EC50 (Poliovirus 3): 40 nM |
| C[C@@H](NC(=O)c1cccc(-c2cnc(-c3cc4ccccc4cn3)[nH]2)c1)c1ccc(F)cc1 | 1900 | 6000 | 17700 | 19800 | 15300 | 580 | 510 | 5340 | 1200 | > 60000 | 850 | > 50000 | 800 | 770 | > 50000 | 1220 | > 50000 | > 50000 | 91 | 990 | inhibition (Vero [11]): Dose-dependent effect; inhibition (Vero [12]): Active; inhibition (Vero [13]): inactive; inhibition [14]: Active; inhibition [15]: Active; inhibition (Coxsackievirus B3 [16]): inactive; inhibition (Coxsackievirus B3 [17]): inactive; EC50 [10]: > 50000 nM; EC50 (rhinovirus A41): > 50000 nM; EC50 (rhinovirus A39): 650 nM; EC50 (rhinovirus A15): > 50000 nM; EC50 (rhinovirus B14): > 50000 nM; EC50 (rhinovirus A9): > 50000 nM; EC50 (Poliovirus 3): 270 nM |
| C[C@@H](NC(=O)c1cccc(-c2c[nH]c(-c3cc4ccccc4cn3)n2)c1)c1ccc(F)cc1 | – | – | – | – | – | – | – | – | – | – | – | – | – | – | – | – | – | – | – | – | CC50 [18]: > 100000 nM; CC50 [19]: > 100000 nM |
